Relative IC50, IC50 and ED50 data for two compounds are collected here from ChEMBL document CHEMBL1132485, “Synthesis and biological evaluation of a potent E-selectin antagonist” (J Med Chem, 1999).

“And” between values parts separate entries of the source, which are not always exact repeats. Equal values may be shown once.

Assay [1] has as its target T1, E-selectin (Homo sapiens) (UniProt P16581).
T1 sequence (whole entry): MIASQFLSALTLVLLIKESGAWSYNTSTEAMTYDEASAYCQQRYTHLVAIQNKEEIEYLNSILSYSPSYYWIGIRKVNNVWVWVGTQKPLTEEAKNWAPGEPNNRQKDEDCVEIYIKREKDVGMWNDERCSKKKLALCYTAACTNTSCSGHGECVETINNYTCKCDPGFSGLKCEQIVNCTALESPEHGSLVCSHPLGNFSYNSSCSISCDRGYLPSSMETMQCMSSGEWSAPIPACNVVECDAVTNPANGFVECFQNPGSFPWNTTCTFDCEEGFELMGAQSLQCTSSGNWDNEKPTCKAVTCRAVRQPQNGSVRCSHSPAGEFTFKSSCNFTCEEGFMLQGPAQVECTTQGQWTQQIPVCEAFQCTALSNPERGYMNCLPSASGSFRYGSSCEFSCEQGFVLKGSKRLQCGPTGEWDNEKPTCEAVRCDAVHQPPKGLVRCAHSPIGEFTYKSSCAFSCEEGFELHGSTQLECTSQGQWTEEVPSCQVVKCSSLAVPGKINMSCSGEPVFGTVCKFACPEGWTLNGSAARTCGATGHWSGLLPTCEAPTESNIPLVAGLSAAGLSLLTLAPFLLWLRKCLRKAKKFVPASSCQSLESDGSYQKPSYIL
Briefly: Ratio of IC50 of compound to IC50 of sLex. Format: functional. In short, it runs like this: (§1)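 Cell-free competitive binding assay in which immobilized E-selectin is incubated with a multivalent polylysine/sialyl Lewis^a conjugate and then treated with test compounds. The sLe^x tetrasaccharide is run as a reference on every plate. Relative IC50 is IC50(test)/IC50(sLe^x) from the same plate. Data come from three separate assays.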

Assay [2] concerns the target T2, E-selectin (Homo sapiens, UniProt P16581).
T2 sequence (P16581 whole entry): T1 sequence (whole entry)
Briefly: In vitro inhibitory activity against Selectin E. In short, it runs like this: as §1

Assay [3] is filed under the species Mus musculus. Briefly: Inhibitory effect in a thioglycollate induced peritonitis model of acute inflammation in mice. Format: functional.
Assay [4] concerns the target T2, E-selectin. Description: In vitro inhibitory activity against Selectin E measured by sLex(static cell free ligand binding assay). In short, it runs like this:
as §1

A word on the IC50: it is the concentration at which inhibition is half-maximal. A high value points to a need for much substance. For orientation: ED50 means the midpoint of the dose-response relation. `C[C@@H]1O[C@@H](O[C@@H]2[C@H](CO)OCC[C@H]2O[C@@H]2O[C@@H](CO)[C@H](O)C(O[C@@H](CC3CCCCC3)C(=O)[O-])[C@@H]2O)[C@@H](O)[C@@H](O)[C@@H]1O.[Na+]` (some centres undefined): in assay [1], the Relative IC50 is 0.031 [middle of 4 runs]. In addition, in assay [2], the IC50 was 33 µM and 24 µM and 51 µM and 36 µM. For the same compound, in assay [3], the 50% effective dose (ED50) was 15 mg/kg.
In the case of `COC(=O)CCCCCCCCO[C@@H]1C[C@@H](CO)[C@@H](O[C@@H]2O[C@@H](O)[C@H](O)[C@H](O[C@]3(C(=O)O)C[C@@H](O)[C@@H](NC(C)=O)[C@H]([C@H](O)[C@H](O)CO)O3)[C@@H]2O)[C@H](O[C@@H]2O[C@@H](C)[C@@H](O)[C@H](O)[C@@H]2O)[C@@H]1NC(C)=O`, in assay [4], the IC50 was 1180 µM and 889 µM and 1310 µM and 1130 µM.
